Assay results published in ChEMBL document CHEMBL2401645, “Bivalent ligands that target μ opioid (MOP) and cannabinoid1 (CB1) receptors are potent analgesics devoid of tolerance” (2013).
Calls of active or inactive are those of the source. The calls are words filed in the database; no cut-off is given here.

What was measured:
Mus musculus [1] = experiment: Ratio of ED50 for antinociception activity in icv dosed ICR-CD1 mouse to ED50 for antinociception activity in intrathecally dosed ICR-CD1 mouse by radiant heat tail flick test; format: functional
How it was run: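 ED50 values (pmol/mouse) come from radiant-heat tail-flick dose-response curves in male ICR-CD1 mice after i.c.v. or i.t. injection, with %MPE read-out and at least three groups of 8–10 mice per curve. The ratio is i.c.v. ED50 divided by i.t. ED50.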

[2] = target: Cannabinoid receptor 1/Mu-type opioid receptor (Homo sapiens) (UniProt P21554+P35372); experiment: Induction of human MOPR/CB1receptor internalization transiently expressed in HEK293 cells at 1 uM after 30 mins by immunofluorescence assay; format: cell-based
How it was run: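 HEK-293 cells were transiently transfected with human MOP and CB1 cDNA (16 μg per 2 million cells) and seeded into chamber slides 24 h later. After a further 24 h, cells were exposed to ligand (1 μM) for 30 min. They were then fixed in 4% paraformaldehyde and incubated overnight at 4°C with MOP- and CB1-selective primary antibodies. Fluorescent secondaries (red MOP, green CB1) were applied, and receptor location was imaged by confocal microscopy.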

Mus musculus [3] = experiment: Antinociceptive activity against intrathecally dosed ICR-CD1 mouse by radiant heat tail flick test; format: functional
How it was run: (§1)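 Male ICR-CD1 mice (17–25 g), single i.c.v. or i.t. injection; tail-flick latency to radiant heat. Antinociception as %MPE = (Test − Control)/(10 − Control) × 100. Dose-response curves from at least three groups of 8–10 mice, each mouse used once; ED50 with 95% C.I. in pmol/mouse.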

Mus musculus [4] = experiment: Reduction in tolerance acquisition in ICR-CD1 mouse assessed as compound antinociception effect at 125 to 2500 pmol intrathecally administered on day 1 and repeated on day 2 measured on day 1 by radiant heat tail flick test; format: functional; parameters: scale not given: the % may be the effect or the level left
Mus musculus [5] = experiment: Reduction in tolerance acquisition in ICR-CD1 mouse assessed as compound antinociception effect at 125 to 2500 pmol intrathecally administered on day 1 and repeated on day 2 measured on day 2 by radiant heat tail flick test; format: functional; parameters: scale not given: the % may be the effect or the level left
Mus musculus [6] = experiment: Reduction in tolerance acquisition in ICR-CD1 mouse assessed as compound antinociception effect at 125 to 2500 pmol, icv administered on day 1 and repeated after 48 hrs measured on day 3 by radiant heat tail flick test; format: functional; parameters: scale not given: the % may be the effect or the level left
Mus musculus [7] = experiment: Reduction in tolerance acquisition in ICR-CD1 mouse assessed as compound antinociception effect at 125 to 2500 pmol, icv administered on day 1 measured after 24 hrs by radiant heat tail flick test; format: functional; parameters: scale not given: the % may be the effect or the level left
Mus musculus [8] = experiment: Antinociceptive activity against icv dosed ICR-CD1 mouse by radiant heat tail flick test; format: functional; how it was run: as §1
Mus musculus [9] = experiment: Reduction in tolerance acquisition in ICR-CD1 mouse assessed as compound antinociception effect at 125 to 2500 pmol, icv administered on day 1 and repeated on day 2 measured on day 1 by radiant heat tail flick test; format: functional; parameters: scale not given: the % may be the effect or the level left
How it was run: (§2)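 Tolerance test in male ICR-CD1 mice given i.c.v. The highest dose of the day-1 dose-response curve is given on day 1 and repeated 24 h later in the same mice. Radiant-heat tail-flick %MPE is recorded each day, and mice with no significant day-to-day difference are classed as not tolerant.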

Mus musculus [10] = experiment: Reduction in tolerance acquisition in ICR-CD1 mouse assessed as compound antinociception effect at 125 to 2500 pmol, icv administered on day 1 and repeated on day 2 measured on day 2 by radiant heat tail flick test; format: functional; parameters: scale not given: the % may be the effect or the level left; how it was run: as §2
Mus musculus [11] = experiment: Antinociceptive activity in ICR-CD1 mouse at 2500 pmol, icv by radiant heat tail flick test; format: functional
Mus musculus [12] = experiment: Antinociceptive activity in ICR-CD1 mouse at 2500 pmol administered intrathecally by radiant heat tail flick test; format: functional
Mus musculus [13] = experiment: Antinociceptive activity in ICR-CD1 mouse at 250 pmol, icv by radiant heat tail flick test; format: functional
Mus musculus [14] = experiment: Antinociceptive activity in ICR-CD1 mouse at 250 pmol administered intrathecally by radiant heat tail flick test; format: functional

SMILES | Ratio ED50 (Mus musculus [1]) | Activity [2] | ED50 (Mus musculus [3]) [pmol] | Activity (Mus musculus [4]) [%] | Activity (Mus musculus [5]) [%] | Activity (Mus musculus [6]) [%] | Activity (Mus musculus [7]) [%] | ED50 (Mus musculus [8]) [pmol] | Activity (Mus musculus [9]) [%] | Activity (Mus musculus [10]) [%] | Activity (Mus musculus [11]) | Activity (Mus musculus [12]) | Activity (Mus musculus [13]) [%] | Activity (Mus musculus [14]) [%]
Cc1c(C(=O)NC2CCN(C(=O)COCC(=O)NCCCCCCCNC(=O)COCC(=O)N[C@H]3CC[C@@]4(O)[C@H]5Cc6ccc(O)c7c6[C@@]4(CCN5C)[C@H]3O7)CC2)nn(-c2ccc(Cl)cc2Cl)c1-c1ccc(Cl)cc1 | 1.8 | inactive | 5 | 92.2 | 87.91 | 72.81 | 47 | 9 | 89.75 |  |  |  |  | 
CNC(=O)COCC(=O)NCCCCCNC(=O)COCC(=O)N[C@H]1CC[C@@]2(O)[C@H]3Cc4ccc(O)c5c4[C@@]2(CCN3C)[C@H]1O5 | 1.01 | Active | 106 | 75.98 | 39.54 |  |  | 108 | 82.15 | 24.14 |  |  |  | 
Cc1c(C(=O)NC2CCN(C(=O)N[C@H]3CC[C@@]4(O)[C@H]5Cc6ccc(O)c7c6[C@@]4(CCN5C)[C@H]3O7)CC2)nn(-c2ccc(Cl)cc2Cl)c1-c1ccc(Cl)cc1 | 2.18 |  | 559 | 73.55 | 66.01 |  |  | 1219 | 64.27 | 33.85 |  |  |  | 
Cc1c(C(=O)NC2CCN(C(=O)COCC(=O)NCCNC(=O)COCC(=O)N[C@H]3CC[C@@]4(O)[C@H]5Cc6ccc(O)c7c6[C@@]4(CCN5C)[C@H]3O7)CC2)nn(-c2ccc(Cl)cc2Cl)c1-c1ccc(Cl)cc1 | 1.31 | Active | 42 | 98.33 | 72.5 |  |  | 55 | 83.47 | 66.99 |  |  |  | 
Cc1c(C(=O)NC2CCN(C(=O)COCC(=O)NCCCCCCNC(=O)COCC(=O)N[C@H]3CC[C@@]4(O)[C@H]5Cc6ccc(O)c7c6[C@@]4(CCN5C)[C@H]3O7)CC2)nn(-c2ccc(Cl)cc2Cl)c1-c1ccc(Cl)cc1 | 9.86 | Active | 19 | 78.51 | 79.58 |  |  | 189 | 95.43 | 86.33 |  |  |  | 
Cc1c(C(=O)NC2CCN(C(=O)COCC(=O)N[C@H]3CC[C@@]4(O)[C@H]5Cc6ccc(O)c7c6[C@@]4(CCN5C)[C@H]3O7)CC2)nn(-c2ccc(Cl)cc2Cl)c1-c1ccc(Cl)cc1 | 19.48 | Active | 27 | 81.72 | 73.41 |  |  | 523 | 77.72 | 63.7 |  |  |  | 
Cc1c(C(=O)NN2CCCCC2)nn(-c2ccc(Cl)cc2Cl)c1-c1ccc(Cl)cc1 |  |  |  |  |  |  |  |  |  |  | inactive | inactive |  | 
CNC(=O)COCC(=O)NCCCCNC(=O)COCC(=O)N1CCC(NC(=O)c2nn(-c3ccc(Cl)cc3Cl)c(-c3ccc(Cl)cc3)c2C)CC1 |  | inactive |  |  |  |  |  |  |  |  | 20% | 20% | 20 | 20
